Experiments:
[1] = test system: Human immunodeficiency virus 1; experiment: Antiviral activity against HIV1 with reverse transcriptase Y188L mutation in human CEM cells assessed as protection against virus-induced cytopathicity; assay type: functional, organism-based; conditions: Human immunodeficiency virus 1, CCRF-CEM
How it was run: (§1)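 CEM cells (~3 × 10⁵ cells/mL) were infected with ~100 CCID₅₀ virus per mL and seeded with serial compound dilutions. After 4 days at 37 °C, syncytium (giant cell) formation was scored microscopically. EC₅₀ is the concentration giving 50% protection against virus cytopathicity.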

[2] = test system: Human alphaherpesvirus 1; experiment: Antiviral activity against HSV1 KOS in human HEL cells assessed as protection against virus-induced cytopathicity; assay type: functional, organism-based; conditions: Human alphaherpesvirus 1, KOS
[3] = biological target: Human immunodeficiency virus type 1 reverse transcriptase (Human immunodeficiency virus 1, UniProt Q72547); experiment: Inhibition of HIV1 reverse transcriptase p66/p51; conditions: read-out: IC50
[4] = test system: Influenza B virus; experiment: Antiviral activity against influenza B virus in MDCK cells assessed as reduction of virus-induced cytopathicity by visual cytopathic effect scoring method; assay type: functional, organism-based
[5] = biological target: Human immunodeficiency virus type 1 reverse transcriptase (Human immunodeficiency virus 1, UniProt Q72547, L100I); experiment: Inhibition of HIV1 reverse transcriptase p66/p51 L100I mutant; conditions: read-out: IC50
How it was run: (§2)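 Substrate was 0.5 µg poly(rA)/oligo(dT) 10:1 (0.3 µM 3′-OH ends) with 10 µM [³H]dTTP, at 37 °C. Acid-precipitable radioactivity was counted on GF/C filters after TCA washes.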

[6] = Cytotoxicity against MDCK cells assessed as drug level causing microscopically detectable alteration of normal cell morphology; assay type: cell-based, Canis lupus familiaris; conditions: dog
[7] = Antiproliferative activity against human Molt4/C8 cells after 3 days; assay type: cell-based; conditions: MOLT-4, 72 h
How it was run: (§3)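 Cells seeded at 5 × 10⁴ to 7.5 × 10⁴ cells/200 µL with or without serial compound dilutions; incubated at 37 °C for 2 days (L1210) or 3 days (Molt4/C8, CEM). Cell numbers counted with a Coulter counter. CC₅₀ = concentration reducing proliferation by 50% versus untreated controls, read from plots of cell number (% of control) against concentration. Means of at least two independent experiments.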

[8] = Cytotoxicity against human HeLa cells assessed as drug level causing microscopically detectable alteration of normal cell morphology after 3 days; assay type: cell-based
How it was run: (§4)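 Serial compound dilutions added to confluent HeLa or Vero monolayers. MCC = minimum concentration causing microscopically detectable alteration of cell morphology after 3 days of incubation.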

[9] = test system: CCRF-CEM; experiment: Antiproliferative activity against human CEM cells after 3 days; assay type: cell-based; conditions: 72 h; how it was run: as §3
[10] = test system: L1210; experiment: Antiproliferative activity against mouse L1210 cells after 2 days; assay type: cell-based; conditions: L1210, 48 h; how it was run: as §3
[11] = test system: Influenza A virus; experiment: Antiviral activity against influenza H1N1 virus in MDCK cells assessed as reduction of virus-induced cytopathicity by MTS method; assay type: functional, organism-based; conditions: Influenza A virus, H1N1, MDCK
[12] = test system: Influenza A virus H3N2; experiment: Antiviral activity against influenza H3N2 virus in MDCK cells assessed as reduction of virus-induced cytopathicity by visual cytopathic effect scoring method; assay type: functional, organism-based
[13] = test system: Human immunodeficiency virus 2; experiment: Antiviral activity against HIV2 ROD in human CEM cells assessed as protection against virus-induced cytopathicity after 4 days; assay type: functional, organism-based; conditions: Human immunodeficiency virus 2, ROD, CCRF-CEM, 96 h
How it was run: (§5)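 CEM cells (~3 × 10⁵ cells/mL) infected with ~100 CCID₅₀ per mL of HIV-1 (IIIB) or HIV-2 (ROD), then seeded into wells containing compound dilutions. After 4 days at 37 °C, syncytium (giant cell) formation was examined microscopically. EC₅₀ = concentration protecting CEM cells from HIV cytopathicity by 50%.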

[14] = test system: Felid alphaherpesvirus 1; experiment: Antiviral activity against Feline herpesvirus in feline […] cells assessed as inhibition of virus-induced cytopathicity; assay type: functional, organism-based
[15] = biological target: Human immunodeficiency virus type 1 reverse transcriptase (Human immunodeficiency virus 1, UniProt Q72547, K103N); experiment: Inhibition of HIV1 reverse transcriptase p66/p51 K103N mutant; conditions: read-out: IC50; how it was run: as §2
[16] = test system: Mammalian orthoreovirus 1; experiment: Antiviral activity against Reovirus 1 in african green monkey Vero cells assessed as protection against virus-induced cytopathicity; assay type: functional, organism-based; conditions: Mammalian orthoreovirus 1, Vero
How it was run: (§6)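 Confluent cell monolayers inoculated with 100 CCID₅₀ virus. After 1-2 h adsorption, residual virus removed and cultures incubated with varying compound concentrations. Cytopathicity scored once it reached completion in untreated infected controls. EC₅₀ = dose reducing virus-induced cytopathogenicity by 50%.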

[17] = test system: Influenza A virus H3N2; experiment: Antiviral activity against influenza H3N2 virus in MDCK cells assessed as reduction of virus-induced cytopathicity by MTS method; assay type: functional, organism-based
[18] = test system: Vaccinia virus; experiment: Antiviral activity against Vaccinia virus Lederle in human HEL cells assessed as protection against virus-induced cytopathicity; assay type: functional, organism-based; conditions: Orthopoxvirus vaccinia
[19] = test system: Influenza B virus; experiment: Antiviral activity against influenza B virus in MDCK cells assessed as reduction of virus-induced cytopathicity by MTS method; assay type: functional, organism-based
[20] = test system: Human respirovirus 3; experiment: Antiviral activity against Parainfluenza virus type 3 in african green monkey Vero cells assessed as protection against virus-induced cytopathicity; assay type: functional, organism-based; conditions: Human respirovirus 3, Vero; how it was run: as §6
[21] = test system: Vesicular stomatitis virus; experiment: Antiviral activity against VSV in human HEL cells assessed as protection against virus-induced cytopathicity; assay type: functional, organism-based
[22] = test system: Respiratory syncytial virus; experiment: Antiviral activity against RSV Long in human HeLa cells assessed as protection against virus-induced cytopathicity; assay type: functional, organism-based; how it was run: as §6
[23] = test system: Human alphaherpesvirus 2; experiment: Antiviral activity against HSV2 G in human HEL cells assessed as protection against virus-induced cytopathicity; assay type: functional, organism-based; conditions: Human alphaherpesvirus 2, strain G; how it was run: as §6
[24] = test system: Coxsackievirus B4; experiment: Antiviral activity against Coxsackievirus B4 in human HeLa cells assessed as protection against virus-induced cytopathicity; assay type: functional, organism-based; conditions: Enterovirus B; how it was run: as §6
[25] = test system: Human immunodeficiency virus 1; experiment: Antiviral activity against HIV1 with reverse transcriptase Y181I mutation in human CEM cells assessed as protection against virus-induced cytopathicity; assay type: functional, organism-based; conditions: Human immunodeficiency virus 1, CCRF-CEM; how it was run: as §1
[26] = test system: Punta Toro virus; experiment: Antiviral activity against Punta Toro virus in african green monkey Vero cells assessed as protection against virus-induced cytopathicity; assay type: functional, organism-based; how it was run: as §6
[27] = test system: Feline coronavirus; experiment: Antiviral activity against Feline coronavirus in feline […] cells assessed as inhibition of virus-induced cytopathicity; assay type: functional, organism-based; conditions: Alphacoronavirus 1
[28] = test system: Human immunodeficiency virus 1; experiment: Antiviral activity against HIV1 with reverse transcriptase L100I mutation in human CEM cells assessed as protection against virus-induced cytopathicity; assay type: functional, organism-based; conditions: Human immunodeficiency virus 1, CCRF-CEM; how it was run: as §1
[29] = test system: Influenza A virus; experiment: Antiviral activity against influenza H1N1 virus in MDCK cells assessed as reduction of virus-induced cytopathicity by visual cytopathic effect scoring method; assay type: functional, organism-based
[30] = Cytotoxicity against african green monkey Vero cells assessed as drug level causing microscopically detectable alteration of normal cell morphology after 3 days; assay type: cell-based; conditions: chlorocebus sabaeus; how it was run: as §4
[31] = Cytotoxicity against human HEL cells assessed as drug level causing microscopically detectable alteration of normal cell morphology after 3 days; assay type: cell-based
[32] = test system: Sindbis virus; experiment: Antiviral activity against Sindbis virus in african green monkey Vero cells assessed as protection against virus-induced cytopathicity; assay type: functional, organism-based; how it was run: as §6
[33] = biological target: Human immunodeficiency virus type 1 reverse transcriptase (Human immunodeficiency virus 1, UniProt Q72547, Y181I); experiment: Inhibition of HIV1 reverse transcriptase p66/p51 Y181I mutant; conditions: read-out: IC50; how it was run: as §2
[34] = test system: Human immunodeficiency virus 1; experiment: Antiviral activity against HIV1 with reverse transcriptase K103N mutation in human CEM cells assessed as protection against virus-induced cytopathicity; assay type: functional, organism-based; conditions: Human immunodeficiency virus 1, CCRF-CEM; how it was run: as §1
[35] = test system: Human immunodeficiency virus 1; experiment: Antiviral activity against HIV1 with reverse transcriptase Y181C mutation in human CEM cells assessed as protection against virus-induced cytopathicity; assay type: functional, organism-based; conditions: Human immunodeficiency virus 1, CCRF-CEM; how it was run: as §1
[36] = test system: Human immunodeficiency virus 1; experiment: Antiviral activity against HIV1 3B in human CEM cells assessed as protection against virus-induced cytopathicity after 4 days; assay type: functional, organism-based; conditions: Human immunodeficiency virus 1, 3B, CCRF-CEM, 96 h; how it was run: as §5
[37] = test system: Human alphaherpesvirus 1; experiment: Antiviral activity against thymidine kinase deficient and acyclovir resistant HSV1 KOS in human HEL cells assessed as protection against virus-induced cytopathicity; assay type: functional, organism-based; conditions: Human alphaherpesvirus 1, KOS
[38] = Cytotoxicity against feline CRFK cells by MTS assay; assay type: cell-based, Felis catus; conditions: cat
[39] = test system: Coxsackievirus B4; experiment: Antiviral activity against Coxsackievirus B4 in african green monkey Vero cells assessed as protection against virus-induced cytopathicity; assay type: functional, organism-based; conditions: Enterovirus B; how it was run: as §6
[40] = Cytotoxicity against MDCK cells by MTS assay; assay type: cell-based, Canis lupus familiaris; conditions: dog
[41] = test system: Vesicular stomatitis virus; experiment: Antiviral activity against VSV in human HeLa cells assessed as protection against virus-induced cytopathicity; assay type: functional, organism-based

In the case of `Cc1cc(C)cc(S(=O)(=O)c2c(C(=O)NCCC(N)=O)[nH]c3ccc(Cl)cc23)c1`, the IC50 [1] is reported as no less than 1 µM, the EC50 [2] is reported as greater than 4 µM and the IC50 [3] is reported as 0.027 µM. It also gave an EC50 [4] greater than 4 µM, an IC50 [5] of 0.143 µM and an MCC [6] of 20 µM. For the same compound, the IC50 [7] was 9 µM, the MCC at 72 h [8] was 20 µM and the IC50 [9] was 16 µM. It also gave an IC50 [10] of 26 µM, an EC50 [11] greater than 4 µM and an EC50 [12] greater than 4 µM. The EC50 [13] was greater than 10 µM, the EC50 [14] was greater than 4 µM and the IC50 [15] was 0.351 µM. The EC50 [16] was greater than 20 µM, the EC50 [17] was greater than 4 µM and the EC50 [18] was greater than 4 µM. The EC50 [19] was greater than 4 µM, the EC50 [20] was greater than 20 µM and the EC50 [21] was greater than 4 µM. For the same compound, the EC50 [22] was greater than 4 µM, the EC50 [23] was greater than 4 µM and the EC50 [24] was greater than 4 µM. For the same compound, the IC50 [25] was greater than 1 µM, the EC50 [26] was greater than 20 µM and the EC50 [27] was greater than 4 µM. The IC50 [28] was 0.007 µM, the EC50 [29] was greater than 4 µM and the MCC at 72 h [30] was 100 µM. For the same compound, the MCC at 72 h [31] was 20 µM, the EC50 [32] was greater than 20 µM and the IC50 [33] was 5.05 µM. For the same compound, the IC50 [34] was 0.019 µM, the IC50 [35] was 0.078 µM and the EC50 [36] was 0.001 µM. For the same compound, the EC50 [37] was greater than 4 µM, the CC50 [38] was 1.7 µM and the EC50 [39] was 12 µM. For the same compound, the CC50 [40] was 9.7 µM and the EC50 [41] was greater than 4 µM.

Work on `Cc1cc(C)cc(S(=O)(=O)c2c(C(=O)NCC(N)=O)[nH]c3ccc(Cl)cc23)c1` yielded an IC50 [1] of 0.69 µM, an EC50 [2] greater than 100 µM and an IC50 [3] of 0.026 µM. It also gave an EC50 [4] greater than 4 µM, an IC50 [5] of 0.161 µM and an MCC [6] of 20 µM. For the same compound, the IC50 [7] was 15 µM, the MCC at 72 h [8] was 100 µM and the IC50 [9] was 92 µM. The IC50 [10] was 220 µM, the EC50 [11] was greater than 4 µM and the EC50 [12] was greater than 4 µM. The EC50 [13] was greater than 50 µM, the EC50 [14] was greater than 100 µM and the IC50 [15] was 0.28 µM. The EC50 [16] was greater than 100 µM, the EC50 [17] was greater than 4 µM and the EC50 [18] was greater than 100 µM. The EC50 [19] was greater than 4 µM, the EC50 [20] was greater than 100 µM and the EC50 [21] was greater than 100 µM. It also gave an EC50 [22] greater than 100 µM, an EC50 [23] greater than 100 µM and an EC50 [24] of no less than 20 µM. For the same compound, the IC50 [25] was greater than 1 µM, the EC50 [26] was greater than 100 µM and the EC50 [27] was greater than 100 µM. For the same compound, the IC50 [28] was 0.008 µM, the EC50 [29] was greater than 4 µM and the MCC at 72 h [30] was greater than 100 µM. For the same compound, the MCC at 72 h [31] was greater than 100 µM, the EC50 [32] was greater than 100 µM and the IC50 [33] was 1.65 µM. It also gave an IC50 [34] of 0.029 µM, an IC50 [35] of 0.074 µM and an EC50 [36] of 0.0019 µM. The EC50 [37] was greater than 100 µM, the CC50 [38] was greater than 100 µM and the EC50 [39] was greater than 100 µM. The CC50 [40] was 44.1 µM and the EC50 [41] was greater than 100 µM.
